# According to ChEMBL document CHEMBL4689842, “EUbOPEN Chemogenomics Library wave 1” (2021):
# Test system: Fibroblast
# Assay: Multiplex assay against human fibroblast
# Type: toxicity, cell-based
# How it was run: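 Phenotypes for tubulin, mitochondrial mass and membrane permeability are expressed as per cents of healthy-nucleus cells. Cells were stained live at seeding with Hoechst33342, BioTracker Green Microtubule Cytoskeleton Dye, MitoTracker Red and Annexin V Alexa Fluor 680, then imaged after compound addition on a CQ1 microscope at 37°C and 5% CO2. Machine-learning gating in CellPathfinder separated Hoechst high-intensity objects from normal cells, divided normal cells by nuclear state (healthy, pyknosed, fragmented) and divided pyknosed cells into mitotic or apoptotic.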
# [1] = 12 h, 1 µM, compound concentration 1 uM, replicate 1
# [2] = 12 h, 1 µM, compound concentration 1 uM, replicate 2
# [3] = 12 h, 10 µM, compound concentration 10 uM, replicate 1
# [4] = 12 h, 10 µM, compound concentration 10 uM, replicate 2
# [5] = 24 h, 1 µM, compound concentration 1 uM, replicate 1
# [6] = 24 h, 1 µM, compound concentration 1 uM, replicate 2
# [7] = 24 h, 10 µM, compound concentration 10 uM, replicate 1
# [8] = 24 h, 10 µM, compound concentration 10 uM, replicate 2
# [9] = 48 h, 1 µM, compound concentration 1 uM, replicate 1
# [10] = 48 h, 1 µM, compound concentration 1 uM, replicate 2
# [11] = 48 h, 10 µM, compound concentration 10 uM, replicate 1
# [12] = 48 h, 10 µM, compound concentration 10 uM, replicate 2
compound,measurement,setting,value
S=C(NCCCc1c[nH]cn1)NCCCN(Cc1ccc(Cl)c(Cl)c1)c1ccc(Br)cn1,Population Apoptotic (%),[1],52%
same,Population Fragmented Nuclei (%),[1],28%
same,Population Healthy Nuclei (%),[1],42%
same,Population Hoechst High Intensity Objects (%),[1],13%
same,Population Membrane Permeable-Phenotype (%),[1],28%
same,Population Mitochondria Different-Phenotype (%),[1],11%
same,Population Mitotic Cells (%),[1],47%
same,Population Normal (%),[1],86%
same,Population Pyknosed Nuclei (%),[1],28%
same,Population Tubulin-Different-Phenotype (%),[1],55%
same,Total Cell Count,[1],140
same,Population Apoptotic (%),[2],0%
same,Population Fragmented Nuclei (%),[2],17%
same,Population Healthy Nuclei (%),[2],82%
same,Population Hoechst High Intensity Objects (%),[2],15%
same,Population Membrane Permeable-Phenotype (%),[2],8%
same,Population Mitochondria Different-Phenotype (%),[2],8%
same,Population Mitotic Cells (%),[2],0%
same,Population Normal (%),[2],84%
same,Population Pyknosed Nuclei (%),[2],0%
same,Population Tubulin-Different-Phenotype (%),[2],4%
same,Total Cell Count,[2],79
same,Population Apoptotic (%),[3],46%
same,Population Fragmented Nuclei (%),[3],18%
same,Population Healthy Nuclei (%),[3],8%
same,Population Hoechst High Intensity Objects (%),[3],20%
same,Population Membrane Permeable-Phenotype (%),[3],66%
same,Population Mitochondria Different-Phenotype (%),[3],11%
same,Population Mitotic Cells (%),[3],53%
same,Population Normal (%),[3],79%
same,Population Pyknosed Nuclei (%),[3],72%
same,Population Tubulin-Different-Phenotype (%),[3],88%
same,Total Cell Count,[3],133
same,Population Apoptotic (%),[4],93%
same,Population Fragmented Nuclei (%),[4],25%
same,Population Healthy Nuclei (%),[4],2%
same,Population Hoechst High Intensity Objects (%),[4],11%
same,Population Membrane Permeable-Phenotype (%),[4],100%
same,Population Mitochondria Different-Phenotype (%),[4],100%
same,Population Mitotic Cells (%),[4],6%
same,Population Normal (%),[4],88%
same,Population Tubulin-Different-Phenotype (%),[4],100%
same,Total Cell Count,[4],33
same,Population Apoptotic (%),[5],66%
same,Population Fragmented Nuclei (%),[5],32%
same,Population Healthy Nuclei (%),[5],48%
same,Population Hoechst High Intensity Objects (%),[5],17%
same,Population Membrane Permeable-Phenotype (%),[5],19%
same,Population Mitochondria Different-Phenotype (%),[5],11%
same,Population Mitotic Cells (%),[5],33%
same,Population Normal (%),[5],82%
same,Population Pyknosed Nuclei (%),[5],18%
same,Population Tubulin-Different-Phenotype (%),[5],64%
same,Total Cell Count,[5],154
same,Population Apoptotic (%),[6],0%
same,Population Fragmented Nuclei (%),[6],19%
same,Population Healthy Nuclei (%),[6],80%
same,Population Hoechst High Intensity Objects (%),[6],8%
same,Population Membrane Permeable-Phenotype (%),[6],16%
same,Population Mitochondria Different-Phenotype (%),[6],8%
same,Population Mitotic Cells (%),[6],0%
same,Population Normal (%),[6],91%
same,Population Pyknosed Nuclei (%),[6],0%
same,Population Tubulin-Different-Phenotype (%),[6],20%
same,Total Cell Count,[6],79
same,Population Apoptotic (%),[7],53%
same,Population Fragmented Nuclei (%),[7],24%
same,Population Healthy Nuclei (%),[7],15%
same,Population Hoechst High Intensity Objects (%),[7],21%
same,Population Membrane Permeable-Phenotype (%),[7],56%
same,Population Mitochondria Different-Phenotype (%),[7],18%
same,Population Mitotic Cells (%),[7],46%
same,Population Normal (%),[7],78%
same,Population Pyknosed Nuclei (%),[7],60%
same,Population Tubulin-Different-Phenotype (%),[7],93%
same,Total Cell Count,[7],133
same,Population Apoptotic (%),[8],100%
same,Population Fragmented Nuclei (%),[8],12%
same,Population Healthy Nuclei (%),[8],24%
same,Population Hoechst High Intensity Objects (%),[8],25%
same,Population Membrane Permeable-Phenotype (%),[8],94%
same,Population Mitochondria Different-Phenotype (%),[8],88%
same,Population Mitotic Cells (%),[8],0%
same,Population Normal (%),[8],74%
same,Population Pyknosed Nuclei (%),[8],62%
same,Population Tubulin-Different-Phenotype (%),[8],88%
same,Total Cell Count,[8],34
same,Population Apoptotic (%),[9],57%
same,Population Fragmented Nuclei (%),[9],50%
same,Population Healthy Nuclei (%),[9],39%
same,Population Hoechst High Intensity Objects (%),[9],20%
same,Population Membrane Permeable-Phenotype (%),[9],24%
same,Population Mitochondria Different-Phenotype (%),[9],1%
same,Population Mitotic Cells (%),[9],42%
same,Population Normal (%),[9],79%
same,Population Pyknosed Nuclei (%),[9],9%
same,Population Tubulin-Different-Phenotype (%),[9],36%
same,Total Cell Count,[9],184
same,Population Apoptotic (%),[10],50%
same,Population Fragmented Nuclei (%),[10],40%
same,Population Healthy Nuclei (%),[10],58%
same,Population Hoechst High Intensity Objects (%),[10],21%
same,Population Membrane Permeable-Phenotype (%),[10],23%
same,Population Mitochondria Different-Phenotype (%),[10],0%
same,Population Mitotic Cells (%),[10],50%
same,Population Normal (%),[10],78%
same,Population Pyknosed Nuclei (%),[10],1%
same,Population Tubulin-Different-Phenotype (%),[10],63%
same,Total Cell Count,[10],220
same,Population Apoptotic (%),[11],58%
same,Population Fragmented Nuclei (%),[11],34%
same,Population Healthy Nuclei (%),[11],25%
same,Population Hoechst High Intensity Objects (%),[11],34%
same,Population Membrane Permeable-Phenotype (%),[11],39%
same,Population Mitochondria Different-Phenotype (%),[11],26%
same,Population Mitotic Cells (%),[11],41%
same,Population Normal (%),[11],65%
same,Population Pyknosed Nuclei (%),[11],40%
same,Population Tubulin-Different-Phenotype (%),[11],91%
same,Total Cell Count,[11],137
same,Population Apoptotic (%),[12],80%
same,Population Fragmented Nuclei (%),[12],37%
same,Population Healthy Nuclei (%),[12],16%
same,Population Hoechst High Intensity Objects (%),[12],33%
same,Population Membrane Permeable-Phenotype (%),[12],77%
same,Population Mitochondria Different-Phenotype (%),[12],0%
same,Population Mitotic Cells (%),[12],20%
same,Population Normal (%),[12],66%
same,Population Pyknosed Nuclei (%),[12],46%
same,Population Tubulin-Different-Phenotype (%),[12],100%
same,Total Cell Count,[12],81
